Test results taken from ChEMBL document CHEMBL1137349, “Selective angiotensin II AT2 receptor agonists: arylbenzylimidazole structure-activity relationships” (J Med Chem, 2006).
Activity calls are given as the source filed them. No cut-off for these calls is given here.

System: NG108-15
Test: Induction of neurite growth in NG108-15 cells at 0.1 uM after 3 days in presence of PD-123319
Type: functional, cell-based
Procedure, shortened: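 Here the 0.1 µM agonist was co-incubated with 1 µM of the AT2 antagonist PD 123,319 for 3 days. NG108-15 cells were plated at 4 × 10⁴ per 35 mm dish. The percentage of cells bearing a neurite longer than the cell body was counted from phase-contrast micrographs of 50–100 cells.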

Q: With `CCCCOC(=O)NS(=O)(=O)c1sc(CCC)cc1-c1ccc(Cn2ccnc2)cc1` as the compound, how does the Activity read?
A: inactive

Q: For `CCCCOC(=O)NS(=O)(=O)c1ccc(OCCCC)cc1-c1ccc(Cn2ccnc2)cc1`, which Activity is on record?
A: inactive

System: NG108-15
Test: Induction of neurite growth in NG108-15 cells relative to control
Type: functional, cell-based
Procedure, shortened: (§1)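 NG108-15 cells, which express only AT2, were plated at 4 × 10⁴ cells per 35 mm dish and grown 3 days with or without 0.1 µM agonist, with Ang II as reference. Micrographs were taken under phase contrast. Cells with at least one neurite longer than the cell body were scored positive, as a percentage of 50–100 total cells.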

Q: Which Activity does the source give for `Cc1cc(Cn2cnc3c2C[C@@H](C(=O)O)N(C(=O)C(c2ccccc2)c2ccccc2)C3)ccc1N(C)C` here?
A: inactive

System: NG108-15
Test: Induction of neurite growth in NG108-15 cells at 0.1 uM after 3 days
Type: functional, cell-based
Procedure, shortened: as §1

Q: Which Activity does the source give for `CCCCOC(=O)NS(=O)(=O)c1sc(CCC)cc1-c1ccc(Cn2ccnc2)cc1` here?
A: Active

Q: How did the Activity turn out when `CCCCOC(=O)NS(=O)(=O)c1ccc(OCCCC)cc1-c1ccc(Cn2ccnc2)cc1` was run?
A: Active

System: NG108-15
Test: Induction of NG108-15 cell death at 1 uM
Type: functional, cell-based
Procedure, shortened: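 NG108-15 neuroblastoma × glioma hybrid cells plated at 4 × 10⁴ cells per 35 mm dish and cultured 3 days with test agent across 1 pM to 1 µM. Cells were then examined by phase contrast microscopy and micrographs taken to assess cell death.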

Q: Which Activity does the source give for `CCCCOC(=O)NS(=O)(=O)c1sc(CCC)cc1-c1ccc(Cn2ccnc2)cc1` here?
A: Active

Q: For `CCCCOC(=O)NS(=O)(=O)c1ccc(OCCCC)cc1-c1ccc(Cn2ccnc2)cc1`, which Activity is on record?
A: Active

Molecular target: Type-1 angiotensin II receptor (Rattus norvegicus) (UniProt P25095)
Test: Displacement of [125I]Ang2 from AT1 receptor in rat liver membrane

Q: With `CC(C)Cc1cc(-c2ccc(Cn3ccnc3)cc2)c(S(=O)(=O)NC(=O)OC(C)(C)C)s1` as the compound, how does the Ki read?
A: > 10 µM

Q: How did the Ki turn out when `CCCCOC(=O)NS(=O)(=O)c1sc(CCCC)cc1-c1ccc(Cn2ccnc2)cc1` was run?
A: > 10 µM

Q: Which Ki does the source give for `CCCCN(C)C(=O)NS(=O)(=O)c1sc(CC(C)C)cc1-c1ccc(Cn2ccnc2)cc1` here?
A: > 10 µM

Q: `CCCCc1ccc(S(=O)(=O)NC(=O)OCC)c(-c2ccc(Cn3ccnc3)cc2)c1` was tested. Which Ki did it give?
A: > 10 µM

Q: How did the Ki turn out when `CCCCS(=O)(=O)NS(=O)(=O)c1sc(CC(C)C)cc1-c1ccc(Cn2ccnc2)cc1` was run?
A: > 10 µM

Q: How did the Ki turn out when `CCCCOC(=O)NS(=O)(=O)c1ccc(CCCC)cc1-c1ccc(Cn2ccnc2)cc1` was run?
A: > 10 µM

Q: `CC(C)Cc1cc(-c2ccc(Cn3ccnc3)cc2)c(S(=O)(=O)NC(=O)OC(C)C)s1` was tested. Which Ki did it give?
A: > 10 µM

Q: `COCCOC(=O)NS(=O)(=O)c1sc(CC(C)C)cc1-c1ccc(Cn2ccnc2)cc1` was tested. Which Ki did it give?
A: > 10 µM

Q: `CCCCS(=O)(=O)NC(=O)c1sc(CC(C)C)cc1-c1ccc(Cn2ccnc2)cc1` was tested. Which Ki did it give?
A: > 10 µM

Q: For `CCCCOC(=O)NS(=O)(=O)c1ccc(OC(C)C)cc1-c1ccc(Cn2ccnc2)cc1`, which Ki is on record?
A: > 10 µM
